Experimental data as given in ChEMBL document CHEMBL4513216, “Probing the Open Global Health Chemical Diversity Library for Multistage-Active Starting Points for Next-Generation Antimalarials” (ACS Infect Dis, 2020).

Assay: Toxicity liver stage against HepG2, at 10uM
Assay type: cell-based
Set-up: test concentration 10 uM, cell line HepG2-A16-CD81EGFP
Conditions: human, HepG2-A16-CD81EGFP cells; read-out: INHIBITION
Outline: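 Uninfected HepG2-A16-CD81EGFP cells, 3 × 10^3 per well, 1536-well, plated on prespotted compound at 10 μM final, parasite-free screening media added to match infected plates; puromycin 10 μM positive, DMSO 0.5% negative; run in parallel with 48 h PbLuc assay at 37 °C, 5% CO2; viability by CellTiter-Glo luminescence, normalized to controls.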

SMILES | cytotoxicity at 10 µM [%]
Cn1ccnc1CN1CCOC[C@H]1c1nc(C(C)(C)C)co1 | -4.13
CN(C)[C@@H]1CO[C@H](CNC(=O)CC(C)(C)C)[C@H]1O | -10.8
CC1CCN(c2ccc(NC(=O)CCn3cccn3)cc2)CC1 | -10.6
COc1cc(C2CC(=O)Nc3c2cnn3C)ccc1O (stereo unspecified) | 45.5
O=C(CCc1nc2ccccc2[nH]1)Nc1ccc2c(c1)OCC(=O)N2 | 17.9
O=C(Nc1nnn[nH]1)c1cc(-c2ccc(Br)s2)n[nH]1 | -2.71
CN(C)c1cccc(C(=O)N2CCCSCC2CN2CCCC2)c1 (stereo unspecified) | 7.03
CCC(CNC(=O)C1CCC1)(OC)c1ccccc1 (stereo unspecified) | 1.95
CCNC(=O)NCC(CC)(OC)c1ccccc1 (stereo unspecified) | 2.05
COc1ccc(C[C@H]2CN(C(=O)C3CC3)CC[C@H]2OC)cc1 | 2.67
O=C1CC2(CCCCN2C(=O)c2cccs2)CN1CC1CC1 (stereo unspecified) | 2.67
CCN(C)C(=O)c1cc(-c2ccn(C(C)C)n2)n2ccccc12 | -4.35
CN(C)CCN1CCc2ncc(CN(C)Cc3ccco3)n2CC1 | -6.26
Cc1cccc(COC2COC3(CCN(Cc4ccoc4)CC3)C2)n1 (stereo unspecified) | -0.211
Cc1cccc(C(=O)N2CCn3cnc(COCC4CC4)c3C2)n1 | 6.85
COc1cc2cc(C(=O)NCCC(=O)O)n(C)c2c(OC)c1OC | 4.76
CC(C)c1noc(C2CCN(C(=O)C3CCCO3)CC2)n1 (stereo unspecified) | 8.35
COc1ccc(OC)c(C(C)NS(=O)(=O)c2cnn(C)c2)c1 (stereo unspecified) | -3.35
Cc1ccc2c(c1)c(C)cc(=O)n2CCC#N | 5.81
Cc1nc(C(=O)N2CCc3[nH]nc(Nc4ccccc4)c3C2)co1 | 6.11
O=C(c1cncs1)N1CCOCC(Cc2ccncn2)C1 (stereo unspecified) | 1.13
CCc1noc(CCC(=O)N2CCC(c3ccn[nH]3)C2)n1 (stereo unspecified) | 6.03
C[C@@]1(O)CCN(C2CCOCC2)C[C@H]1n1ccc(=O)[nH]c1=O | 4

SMILES | cytotoxicity at 10 µM [%]
Cc1nc(C)c(C(=O)N2CCCC(c3cnccn3)C2)s1 (stereo unspecified) | -20.6
CS(=O)(=O)c1cn[nH]c1C1CCCCN1C(=O)c1cncs1 (stereo unspecified) | -19.1
Cc1cc(N2CCCC2c2cnccn2)ncn1 (stereo unspecified) | 2.44
CCS(=O)(=O)N1CCN(C(C)(C)CO)CC1 | -2.48
Cc1ccc(CNC(=O)c2ccc(CNS(C)(=O)=O)o2)cc1F | 15.2
CC(C)(C)CNC(=O)c1ccc(C(=O)O)cn1 | -4.01
Cn1cc(CNc2nc3cc(Cl)ccc3n2C)cn1 | 16.8
CC1CCC(N2CCC(NS(=O)(=O)CCCF)CC2)CC1 (stereo unspecified) | 1.2
O=C(C1CCCOC1)N1CCN(CC(F)(F)F)c2ccccc21 (stereo unspecified) | 8.09
CCOC(=O)N(C)CC(=O)NCCc1coc(-c2ccc(C)cc2)n1 | -13.9
COc1cccc(CNC2CCc3ccc(C)cc32)n1 (stereo unspecified) | 4.37
O=C1CCN(C(=O)NCc2ccccc2Oc2ccccc2)CCN1 | 6.03
CCOc1cc(Cl)ccc1CNC(=O)N1CCCC(CO)C1 (stereo unspecified) | 9.54
Cc1cnn(CC2CCCCN2C(=O)CCCc2nc(C)no2)c1 (stereo unspecified) | 1.46
COc1ccccc1C1(CNc2cc(C(=O)N(C)C)ccn2)CC1 | -1.6
CCOCc1ccccc1NC(=O)NCC(C)(O)c1ccsc1 (stereo unspecified) | -1.09
O=C1NCCCCC1NS(=O)(=O)N1CCCCC1 (stereo unspecified) | 1.48
COCc1cccc(CNC(=O)CNc2ccccc2C(C)=O)c1 | 0.529
CCc1noc(CC)c1CC(=O)N1CCC(C(=O)NC(C)C)CC1 | -10.9
Cc1cccc(CN2CCN(C(=O)c3cccnc3O)CC2)c1 | 1.73
CSCC(C)(O)CNc1ccccn1 (stereo unspecified) | 8.26
CN(CCc1nc2ccccc2c(=O)[nH]1)CCC(F)(F)F | -2.27
CCN(CC1CN(Cc2ncc[nH]2)CCO1)c1cccnn1 (stereo unspecified) | 1.31

SMILES | cytotoxicity at 10 µM [%]
CC(C#N)CSc1ccccc1NCC(=O)Nc1ccc(F)cc1 (stereo unspecified) | 8.19
CC(C)(C)c1n[nH]c(C2CN(C(=O)c3csnn3)CCO2)n1 (stereo unspecified) | -2.44
Cc1ccc(CCNC(=O)N2CCCC(Cc3nccn3C)C2)cn1 (stereo unspecified) | -9.26
Cc1noc(C)c1CN1CCn2c(COC(C)C)nnc2C1 | -113
Cc1oncc1C(=O)N1CC[C@H]2C[C@H](c3ccncn3)O[C@@H]2C1 | -67.4
C[C@@H]1CN(C(=O)c2nc3sccn3c2-c2ncc[nH]2)C[C@H](C)O1 | 3.85
O=C1CCC(CCC(=O)N2CCC2c2cccs2)=NN1 (stereo unspecified) | 6.13
CCC(C)N(Cc1sccc1C)C(=O)c1ccc2cccnc2n1 (stereo unspecified) | 2.05
COc1cccc(OCC2CCCN(C(=O)CCc3cc(O)no3)C2)c1 (stereo unspecified) | 0.611
O=C(c1ccc2c(c1)CCC2)N1CCN(c2ccc(Cl)cn2)CC1 | -2.27
CC1=C(C(=O)N2CCOC(Cc3cccc(C(F)(F)F)c3)C2)OCCO1 (stereo unspecified) | 5.31
Cc1nn(C)c2nc(-c3ccccn3)nc(NCCC3CCCN3C)c12 (stereo unspecified) | 1.91
CN(C)CC(=O)NC1CC(=O)N(CCc2ccccc2)C1 (stereo unspecified) | -1.73
CCc1ccc2nc(C)cc(C(=O)NCc3csc(N(C)C)n3)c2c1 | 2.64
O=C(NCCSc1ccccc1)[C@H]1CNC[C@H](C(=O)N2CCOCC2)C1 | -1.97
Cc1noc(C)c1CCCNC(=O)Nc1ccc2c(c1)CC(=O)N2 | -16
COc1ccc(Cc2ncc3c(n2)CN(C(=O)C(C)(C)OC)C3)cc1 | -1.24
CS(=O)(=O)CC(=O)N(CCN1CCOCC1)Cc1ccco1 | 3.11
Cc1nc(O)cc(C2CCN(C(=O)c3ccsc3)CC2)n1 | -4.97
CCc1nc(N2CCCC(CCCOC)(C(=O)O)C2)ncc1C (stereo unspecified) | 3.43
CCn1cc(CN2CCCN(C(=O)CCc3cccs3)CC2)cn1 | -6.99
O=C(c1ccc2cc[nH]c2c1)N1CCC(Nc2cccnn2)CC1 | -5.06
Cc1cnn(CC2CCCCN2C(=O)c2c(C)noc2C)c1 (stereo unspecified) | -7.26

SMILES | cytotoxicity at 10 µM [%]
CC1CCCN(CCNC(=O)c2scnc2Cl)C1 (stereo unspecified) | -6.06
COCCN1CCC(CNC(=O)C2(c3cccc(C)c3)CC2)C1 (stereo unspecified) | -4.28
CC1CN(Cc2ccc(C#N)cc2F)CCN1Cc1nccn1C (stereo unspecified) | -4.66
CC(=O)N(Cc1ncc(C)o1)C1CCN(Cc2nccn2C)C1 (stereo unspecified) | 6.57
Cc1cnn(CC2CN(Cc3nnc(C4CC4)n3C)CCO2)c1 (stereo unspecified) | -2.72
O=C(N1CCCC(n2cncn2)C1)C1(c2cccc(F)c2)CCCC1 (stereo unspecified) | 3.39
CC(C)n1ccnc1CN1CCCN(C(=O)c2cnn(C)c2)CC1 | -22.4
Cc1cc(C(=O)N2CCCC(n3cncn3)C2)no1 (stereo unspecified) | -9.98
O=C(NCc1ccncc1)Nc1cc(C(F)(F)F)c[nH]c1=O | -9.86
COc1c(CNCc2ccc(N(C)C)nc2)c(C)nn1C | -12.3
NC(=O)C1CCN(C(=O)NCc2cccnc2OC2CCCC2)C1 (stereo unspecified) | -7.12
NC(=O)COc1cccc(CN2CCc3cncnc3C2)c1 | -12.9
Cn1ccnc1CN1CCCN(Cc2noc(C3CC3)n2)CC1 | -3.33
CCOc1ccnc(N2CCN(C(=O)c3c(CC)noc3C)CC2)n1 | -5.43
CNC(=O)CCNC(=O)c1cc(C)n(-c2cccc(OC)c2)c1C | -10.2
CN(Cc1noc(C2CC2)n1)C1CCN(CCc2cnn(C)c2)C1 (stereo unspecified) | -0.222
O=C(Cc1csc(-c2ccco2)n1)N1CCCC1Cn1cccn1 (stereo unspecified) | -11.2
CCN(Cc1nc2c(cnn2C)c(=O)[nH]1)c1cccc(C)c1 | -7.09
COc1ccc(COCC(O)CNC(=O)Cc2ccc(C)cc2)cc1 (stereo unspecified) | -5.62
CCN1CCC(NC(=O)CN2CCCC2Cn2cc(C)cn2)CC1 (stereo unspecified) | -8.84
COc1ncccc1CNCc1c(C)nn(C)c1N(C)C | -7.62
CN(CCc1ccccc1)Cc1nc2c(cnn2C)c(=O)[nH]1 | -3.18
Cc1ccc(N2CCCC(NCc3ccc(-n4ccnc4)cc3)C2)nn1 (stereo unspecified) | -8.44

SMILES | cytotoxicity at 10 µM [%]
Cc1ccn2ncc(C(=O)N3CCCC(n4nc(C)nc4C)C3)c2n1 (stereo unspecified) | -13.6
CCc1ccccc1-n1cc(O)c(C(=O)N2CCCCC2)n1 | 0.495
Cc1ccc(N2CCCN(C(=O)c3c(C)oc(C)c3C)CC2)nn1 | 5.46
Cc1ccc(NC2CCN(C(=O)c3n[nH]c4ccccc34)CC2)nn1 | 2.96
O=C(NCCCn1cncn1)NCC(c1ccco1)N1CCCCC1 (stereo unspecified) | 0.987
Cc1cnn(CC2CCCCN2C(=O)c2ccc3nnc(C)n3c2)c1 (stereo unspecified) | 7.87
Cc1nnc(N2CCO[C@H]3[C@@H](OCc4ccccn4)CC[C@@H]32)s1 | 12.2
CC(=O)N1CCc2cc(C(=O)O)c(-c3ccsc3)nc2CC1 | 13.8
O=C([C@H]1COC[C@H]2CN(CC3CCCC3)C[C@H]21)N1CCOCC1 | 20.5
Cc1cnc(N2CCC3(CCC(C(=O)NC(C)C)C3)CC2)nc1 (stereo unspecified) | -0.603
O=C(N[C@@H]1CN[C@@H]2CCCO[C@@H]21)c1cscn1 | -8.69
O=C(N[C@@H]1CN(Cc2ccoc2)[C@@H]2CCCO[C@@H]21)C1CC1 | 0.0515
O=C1N(CC2CC2)CCC12CCN(Cc1ccoc1)CC2 | -0.302
Cn1cc(CN2C[C@@H]3CCCO[C@@H]3[C@H](NC(=O)CC3CC3)C2)cn1 | -0.00726
O=C(O)c1c(NC2CCC2)ncc2c1CCN(C1CCOC1)C2 (stereo unspecified) | 11.4
O=C(NCc1ccco1)[C@@]12CCO[C@@H]1CCN(CC1CCOCC1)C2 | 6.06
c1ccc(CN2C[C@@H]3COC[C@]3(COCC3CCOCC3)C2)nc1 | -0.326
CC(C)Cn1c(=O)[nH]c2cn(-c3ccc(F)cc3)c(=O)n21 | 8.2
COCC1N(S(=O)(=O)c2cn(C)cn2)C2CCC1(O)CC2 (stereo unspecified) | -2.04
